# Biological target: T1, A disintegrin and metalloproteinase with thrombospondin motifs 4 (Homo sapiens, UniProt O75173)
# T1 sequence (O75173 whole entry): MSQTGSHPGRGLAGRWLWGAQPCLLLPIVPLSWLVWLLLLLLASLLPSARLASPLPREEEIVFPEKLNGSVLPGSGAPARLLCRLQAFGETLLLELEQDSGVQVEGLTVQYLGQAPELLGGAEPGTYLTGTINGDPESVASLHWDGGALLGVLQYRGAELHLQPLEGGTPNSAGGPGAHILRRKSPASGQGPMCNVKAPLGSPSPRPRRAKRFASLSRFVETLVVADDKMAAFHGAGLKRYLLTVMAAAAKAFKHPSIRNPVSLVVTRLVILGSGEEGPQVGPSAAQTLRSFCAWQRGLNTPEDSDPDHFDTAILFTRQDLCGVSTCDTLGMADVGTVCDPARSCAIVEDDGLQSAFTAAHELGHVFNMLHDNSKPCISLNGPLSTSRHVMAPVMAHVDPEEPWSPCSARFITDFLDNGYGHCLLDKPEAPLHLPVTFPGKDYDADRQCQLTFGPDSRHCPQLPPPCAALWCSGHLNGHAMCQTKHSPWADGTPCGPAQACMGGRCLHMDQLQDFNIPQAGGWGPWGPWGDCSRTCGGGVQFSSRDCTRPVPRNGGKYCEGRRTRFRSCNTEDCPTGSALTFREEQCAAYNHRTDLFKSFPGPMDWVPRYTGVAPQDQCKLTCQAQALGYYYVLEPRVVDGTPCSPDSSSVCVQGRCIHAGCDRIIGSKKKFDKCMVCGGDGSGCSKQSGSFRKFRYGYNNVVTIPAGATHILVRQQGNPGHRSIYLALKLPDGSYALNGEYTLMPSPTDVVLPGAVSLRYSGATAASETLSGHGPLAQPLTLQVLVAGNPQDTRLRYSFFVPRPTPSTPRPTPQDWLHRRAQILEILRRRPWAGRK
# Assay: Inhibition of ADAMTS4 by FRET assay
row,IC50 [µM],Compound
1,7.5,Cn1nc(C(F)(F)F)c(/C=C2\SC(=S)NC2=O)c1SCc1ccc(C(C)(C)C)cc1

# Biological target: T2, A disintegrin and metalloproteinase with thrombospondin motifs 5 (Homo sapiens) (UniProt Q9UNA0)
# T2 sequence (whole entry): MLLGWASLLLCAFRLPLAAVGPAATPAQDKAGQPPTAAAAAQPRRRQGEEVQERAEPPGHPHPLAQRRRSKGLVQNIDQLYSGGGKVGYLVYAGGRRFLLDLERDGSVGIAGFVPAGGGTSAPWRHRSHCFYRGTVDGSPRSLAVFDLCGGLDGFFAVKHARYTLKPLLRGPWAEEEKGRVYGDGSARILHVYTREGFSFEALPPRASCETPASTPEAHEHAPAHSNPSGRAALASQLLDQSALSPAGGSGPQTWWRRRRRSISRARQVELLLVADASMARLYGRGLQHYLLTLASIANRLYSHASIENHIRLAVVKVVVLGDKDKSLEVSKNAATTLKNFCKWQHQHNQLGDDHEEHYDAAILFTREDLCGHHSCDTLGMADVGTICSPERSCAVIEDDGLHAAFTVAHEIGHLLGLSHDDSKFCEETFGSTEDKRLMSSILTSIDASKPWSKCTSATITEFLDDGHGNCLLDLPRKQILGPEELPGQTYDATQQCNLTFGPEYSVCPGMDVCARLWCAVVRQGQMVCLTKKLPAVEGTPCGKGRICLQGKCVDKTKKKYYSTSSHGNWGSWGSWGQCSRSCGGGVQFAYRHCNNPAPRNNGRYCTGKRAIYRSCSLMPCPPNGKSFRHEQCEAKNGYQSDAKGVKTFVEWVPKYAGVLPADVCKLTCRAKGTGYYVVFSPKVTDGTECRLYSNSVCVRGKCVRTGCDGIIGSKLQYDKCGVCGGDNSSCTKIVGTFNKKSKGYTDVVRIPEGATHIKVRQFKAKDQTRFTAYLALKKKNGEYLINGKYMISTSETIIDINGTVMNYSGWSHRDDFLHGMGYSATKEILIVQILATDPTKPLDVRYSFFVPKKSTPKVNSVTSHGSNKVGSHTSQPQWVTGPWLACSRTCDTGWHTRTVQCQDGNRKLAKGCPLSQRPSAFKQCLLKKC
# Assay: Inhibition of ADAMTS5 at 20 uM by FRET assay
# Outline: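 Percent inhibition of aggrecanase-2 (ADAMTS-5) measured at a single 20 µM compound level. Reported values are means of two experiments, with standard deviations of ±10%.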
row,inhibition [%],Compound
1,< 40,CN1CCN(c2c(CC3SC(=S)NC3=O)c(C(F)(F)F)nn2-c2ccccc2)CC1 (stereo unspecified)
2,47,Cn1nc(C(F)(F)F)c(/C=C2\SC(=S)NC2=O)c1Sc1ccc(Cl)cc1
3,44,Cn1nc(C(F)(F)F)c(/C=C2\SC(=S)NC2=O)c1SCc1ccccc1
4,42,O=C1NC(=S)S/C1=C\c1c(C(F)(F)F)nn(-c2ccccc2)c1SCc1ccco1
5,28,Cn1nc(C(F)(F)F)c(/C=C2\SC(=S)NC2=O)c1Sc1ccccc1
6,31,COc1ccc(CCOc2c(/C=C3\SC(=S)NC3=O)c(C(F)(F)F)nn2-c2ccccc2)cc1
7,53,COc1ccc(CSc2c(/C=C3\SC(=S)NC3=O)c(C(F)(F)F)nn2C)cc1
8,40,Cn1nc(C(F)(F)F)c(/C=C2\SC(=S)NC2=O)c1SCc1cccs1
9,45,CN1CCN(c2c(/C=C3\SC(=S)NC3=O)c(C(F)(F)F)nn2-c2ccccc2)CC1
10,42,O=C1NC(=S)SC1Cc1c(C(F)(F)F)nn(-c2ccccc2)c1SCc1ccco1 (stereo unspecified)

# Biological target: T3, A disintegrin and metalloproteinase with thrombospondin motifs 5 (Homo sapiens, UniProt Q9UNA0)
# T3 sequence (Q9UNA0 whole entry): T2 sequence (whole entry)
# Assay: Inhibition of ADAMTS5 by FRET assay
# Outline: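 Aggrecanase-2 (ADAMTS-5) inhibition reported as IC50 in µM. Values are means of two independent experiments, with standard deviations of ±10%.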
row,IC50 [µM],Compound
1,3.7,O=C1NC(=S)S/C1=C\c1c(-c2ccccc2)nn(-c2ccccc2)c1SCc1cccs1
2,7.1,O=C1NC(=S)S/C1=C\c1c(C(F)(F)F)nn(-c2ccccc2)c1OCCc1ccc(F)cc1
3,2.5,O=C1NC(=S)S/C1=C\c1c(C(F)(F)F)nn(-c2ccccc2)c1SCc1ccc(Cl)cc1
4,11.7,O=C1NC(=S)S/C1=C\c1c(C(F)(F)F)nn(C2CCCCC2)c1N1CCN(c2ncccn2)CC1
5,9,Cn1nc(C(F)(F)F)c(/C=C2\SC(=S)NC2=O)c1N1CCN(c2ccc(Cl)cc2)CC1
6,8.3,Cc1ccc(Sc2c(/C=C3\SC(=S)NC3=O)c(-c3ccccc3)nn2C)cc1
7,4.2,O=C1NC(=S)S/C1=C\c1c(C(F)(F)F)nn(-c2ccccc2)c1OCCc1ccc(Cl)cc1
8,6.7,O=C1NC(=S)S/C1=C\c1c(-c2ccccc2)nn(-c2ccccc2)c1SCc1ccco1
9,4.6,O=C1NC(=S)S/C1=C\c1c(-c2ccccc2)nn(C2CCCCC2)c1SCc1ccco1
10,2.1,O=C1NC(=S)S/C1=C\c1c(C(F)(F)F)nn(-c2ccccc2)c1N1CCN(c2ccc(Cl)cc2)CC1
11,16.9,O=C1NC(=S)S/C1=C\c1c(C(F)(F)F)nn(-c2ccccc2)c1SCc1ccccc1
12,23.2,Cn1nc(C(F)(F)F)c(/C=C2\SC(=S)NC2=O)c1SCc1ccccc1Cl
13,1.1,Cn1nc(C(F)(F)F)c(/C=C2\SC(=S)NC2=O)c1SCc1ccc(Cl)cc1
14,14.1,Cn1nc(-c2ccccc2)c(/C=C2\SC(=S)NC2=O)c1SCc1ccco1
15,8,O=C1NC(=S)S/C1=C\c1c(-c2ccccc2)nn(C2CCCCC2)c1N1CCN(c2ncccn2)CC1
16,5.8,O=C1NC(=S)SC1Cc1c(C(F)(F)F)nn(-c2ccccc2)c1SCc1ccc(Cl)cc1 (stereo unspecified)
17,9.1,O=C1NC(=S)S/C1=C\c1c(C(F)(F)F)nn(-c2ccccc2)c1OCCc1cccs1
18,4.2,O=C1NC(=S)S/C1=C\c1c(C(F)(F)F)nn(C2CCCCC2)c1SCc1ccc(Cl)cc1
19,2.2,Cn1nc(C(F)(F)F)c(/C=C2\SC(=S)NC2=O)c1SCc1ccc(C(C)(C)C)cc1
20,4.6,CN1CCN(c2c(/C=C3\SC(=S)NC3=O)c(-c3ccccc3)nn2-c2ccccc2)CC1
